The values below come from ChEMBL document CHEMBL1811885, “Antiplasmodial sesquiterpene alkaloids from the roots of Maytenus mekongensis” (J Nat Prod, 2011).

SMILES strings stand for the structures. ≈ marks a conversion by molar mass, not a printed value. Calls of active or inactive are those of the source. The rule behind the calls is not given here.

For one assay, the system named is Plasmodium falciparum. Kind of assay: Antiplasmodial activity against multi drug-resistant Plasmodium falciparum K1 infected in human type A+ erythrocytes assessed as inhibition of [G-3H]hypoxanthine incorporation after 42 hrs by scintillation counting. The class given is functional, organism-based. The note with it: for IC50: K1, 42 h.
A further assay deals with KB. Kind of assay: Cytotoxicity against human KB cells by SRB assay. The class given is functional, cell-based. In outline:
(§1)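 Colorimetric growth assay following the Skehan method, run on three human lines: KB (oral epidermal carcinoma), MCF7 (breast adenocarcinoma) and NCI-H187 (small cell lung).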

A further assay deals with MCF7. As to the kind of experiment: Cytotoxicity against human MCF7 cells by SRB assay. Type of assay: functional, cell-based. In outline: as §1
(Sulforhodamine B stains cellular protein and so reports cell mass.)

The next assay concerns NCI-H187. As to the kind of experiment: Cytotoxicity against human NCI-H187 cells by SRB assay. The class given is functional, cell-based. A digest of the protocol:
as §1

Take `CC(=O)OC[C@@]12[C@H](OC(C)=O)[C@H](OC(C)=O)[C@@H]3[C@@H](OC(=O)c4ccccc4)[C@@]14O[C@@]3(C)COC(=O)c1cccnc1CC[C@H](C)C(=O)O[C@@H]([C@H](OC(C)=O)[C@@H]2OC(C)=O)[C@]4(C)O`: the 50% inhibitory concentration (IC50) – broadly, the concentration that inhibits the measured activity by half – turned out to be 3.1 µM in the assay with Plasmodium falciparum and 46.7 µg/mL (≈ 53.8 µM) in the assay on KB. Further, the outcome in the assay on MCF7 and in the assay on NCI-H187 was inactive.

For `CC(=O)OC[C@]12[C@H](OC(C)=O)[C@H](OC(C)=O)[C@@H]3[C@@H](OC(C)=O)[C@@]14O[C@@]3(C)COC(=O)c1cccnc1C(C)C(C)C(=O)O[C@@H]([C@H](OC(C)=O)[C@@H]2OC(=O)c1ccccc1)[C@]4(C)O` (some centres undefined), in the assay on Plasmodium falciparum, the result was inactive.

For `CC(=O)OC[C@@]12[C@H](OC(C)=O)[C@@H](OC(C)=O)[C@@H]3[C@@H](OC(=O)c4ccccc4)[C@@]14O[C@@]3(C)COC(=O)c1cccnc1CC[C@](C)(OC(C)=O)C(=O)O[C@@H]([C@H](OC(C)=O)[C@@H]2OC(C)=O)[C@]4(C)O`, the IC50 in the assay with Plasmodium falciparum stood at 3.9 µM.

For `CC(=O)OC[C@@]12[C@H](OC(C)=O)[C@H](OC(C)=O)[C@@H]3[C@@H](OC(=O)c4ccccc4)[C@@]14O[C@@]3(C)COC(=O)c1cccnc1CC[C@H](C)C(=O)O[C@@H]([C@H](OC(C)=O)[C@@H]2OC(=O)c1ccccc1)[C@]4(C)O`, in the assay on Plasmodium falciparum, the IC50 is 2.5 µM.

On to `CC(=O)OC[C@@]12[C@H](OC(C)=O)[C@H](OC(C)=O)[C@@H]3[C@@H](OC(=O)c4ccccc4)[C@@]14O[C@@]3(C)COC(=O)c1cccnc1CC[C@](C)(OC(C)=O)C(=O)O[C@@H]([C@H](OC(C)=O)[C@@H]2OC(=O)c1ccccc1)[C@]4(C)O`, for which, in the assay with Plasmodium falciparum, the IC50 amounted to 3.5 µM.

For `CC(=O)OC[C@]12[C@H](OC(C)=O)[C@H](OC(C)=O)[C@@H]3[C@@H](OC(C)=O)[C@@]14O[C@@]3(C)COC(=O)c1cccnc1C(C)C(C)C(=O)O[C@@H]([C@H](OC(C)=O)[C@@H]2OC(C)=O)[C@]4(C)O` (some centres undefined), in the assay with Plasmodium falciparum, the result was inactive.

For the compound `CC(=O)OC[C@@]12[C@H](OC(C)=O)[C@@H](OC(C)=O)[C@@H]3[C@@H](OC(C)=O)[C@@]14O[C@@]3(C)COC(=O)c1cccnc1[C@@H](C)[C@H](C)C(=O)O[C@@H]([C@H](OC(C)=O)[C@@H]2OC(=O)c1ccccc1)[C@]4(C)O`, the outcome with Plasmodium falciparum was inactive.

Consider `CC(=O)OC[C@@]12[C@H](OC(C)=O)[C@H](OC(C)=O)[C@@H]3[C@@H](OC(=O)c4ccccc4)[C@@]14O[C@@]3(C)COC(=O)c1cccnc1CC[C@](C)(OC(C)=O)C(=O)O[C@@H]([C@H](OC(C)=O)[C@@H]2OC(C)=O)[C@]4(C)O` [MEKONGENSINE], for which the IC50 is 3.1 µM in the assay with Plasmodium falciparum and 28.2 µg/mL (≈ 30.5 µM) in the assay on KB. The outcome with MCF7 and with NCI-H187 was inactive.
